# From ChEMBL document CHEMBL4177582, “Modifications of flexible nonyl chain and nucleobase head group of (+)-erythro-9-(2's-hydroxy-3's-nonyl)adenine [(+)-EHNA] as adenosine deaminase inhibitors” (Bioorg Med Chem, 2017)
# Experiments:
# Adenosine deaminase = target: T1, Adenosine deaminase (Bos taurus, UniProt P56658); test: Inhibition of bovine adenosine deaminase pre-incubated for 5 mins before adenosine addition
# T1 sequence (P56658 whole entry): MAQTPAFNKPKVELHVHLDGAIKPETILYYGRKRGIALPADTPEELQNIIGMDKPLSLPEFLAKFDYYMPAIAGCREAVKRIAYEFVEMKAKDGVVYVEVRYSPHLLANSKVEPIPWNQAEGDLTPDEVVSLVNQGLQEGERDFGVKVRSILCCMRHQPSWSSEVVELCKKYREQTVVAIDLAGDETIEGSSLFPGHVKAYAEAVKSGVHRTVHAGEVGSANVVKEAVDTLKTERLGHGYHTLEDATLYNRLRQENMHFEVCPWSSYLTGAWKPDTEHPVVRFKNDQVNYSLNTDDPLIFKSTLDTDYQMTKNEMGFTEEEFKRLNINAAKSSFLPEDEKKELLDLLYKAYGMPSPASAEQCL
# [1] = Half life in rat liver microsomes pre-incubated at 37 degC for 5 mins before NADPH addition and measured after 30 mins by LC/MS/MS method; format: ADME, microsome
# [2] = Drug metabolism in human liver microsomes assessed as drug recovery pre-incubated at 37 degC for 5 mins measured after 30 mins in absence of NADPH by LC/MS/MS method; format: ADME, microsome; settings: read-out: Drug recovery
# [3] = Half life in mouse liver microsomes pre-incubated at 37 degC for 5 mins before NADPH addition and measured after 30 mins by LC/MS/MS method; format: ADME, microsome
# [4] = Drug metabolism in mouse liver microsomes assessed as metabolic turnover rate per 0.125 mg/ml protein pre-incubated at 37 degC for 5 mins before NADPH addition and measured after 30 mins by LC/MS/MS method; format: ADME, microsome; settings: 0.5 h
# [5] = Drug metabolism in rat liver microsomes assessed as drug recovery pre-incubated at 37 degC for 5 mins before NADPH addition and measured after 30 mins by LC/MS/MS method; format: ADME, microsome; settings: read-out: Drug recovery
# [6] = Half life in human liver microsomes pre-incubated at 37 degC for 5 mins before NADPH addition and measured after 30 mins by LC/MS/MS method; format: ADME, microsome
# [7] = Drug metabolism in rat liver microsomes assessed as drug recovery pre-incubated at 37 degC for 5 mins measured after 30 mins in absence of NADPH by LC/MS/MS method; format: ADME, microsome; settings: read-out: Drug recovery
# [8] = Drug metabolism in rat liver microsomes assessed as metabolic turnover rate per 0.125 mg/ml protein pre-incubated at 37 degC for 5 mins before NADPH addition and measured after 30 mins by LC/MS/MS method; format: ADME, microsome; settings: 0.5 h
# [9] = Drug metabolism in mouse liver microsomes assessed as drug recovery pre-incubated at 37 degC for 5 mins measured after 30 mins in absence of NADPH by LC/MS/MS method; format: ADME, microsome; settings: read-out: Drug recovery
# [10] = Drug metabolism in human liver microsomes assessed as drug recovery pre-incubated at 37 degC for 5 mins before NADPH addition and measured after 30 mins by LC/MS/MS method; format: ADME, microsome; settings: read-out: Drug recovery
# [11] = Drug metabolism in mouse liver microsomes assessed as drug recovery pre-incubated at 37 degC for 5 mins before NADPH addition and measured after 30 mins by LC/MS/MS method; format: ADME, microsome; settings: read-out: Drug recovery
# [12] = Drug metabolism in human liver microsomes assessed as metabolic turnover rate per 0.125 mg/ml protein pre-incubated at 37 degC for 5 mins before NADPH addition and measured after 30 mins by LC/MS/MS method; format: ADME, microsome; settings: 0.5 h
# [13] = Clearance in Wistar rat at 3 mg/kg, iv after 0.25 to 24 hrs by LC/MS/MS method; format: ADME, organism-based; settings: in vivo
# Outline: (§1)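 Male Wistar rats were given a single intravenous dose. The vehicle was NMP 10%, PEG-300 15%, and 0.1M ammonium acetate buffer q.s. (pH 3). Plasma concentration–time profiles were used to derive AUC0-t, Vss, clearance (mL/min/kg) and t1/2.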
# [14] = Volume of distribution at steady state in Wistar rat at 3 mg/kg, iv after 0.25 to 24 hrs by LC/MS/MS method; format: ADME, organism-based; settings: in vivo, read-out: Vdss; outline: as §1
# [15] = AUC (0 to t) in Wistar rat at 3 mg/kg, iv after 0.25 to 24 hrs by LC/MS/MS method; format: ADME, organism-based; set-up: time upper 24 hr, dose 3 mg/kg, time lower 0.25 hr, route intravenous; settings: in vivo; outline: as §1
# [16] = Half life in Wistar rat at 3 mg/kg, iv after 0.25 to 24 hrs by LC/MS/MS method; format: ADME, organism-based; settings: in vivo; outline: as §1
Structure (SMILES),Ki (Adenosine deaminase; read-out: Ki) [nM],half-life [1] [min],remaining at 0.5 h [2] [%],half-life [3] [min],Drug metabolism [4] [nmol/min/mg],remaining at 0.5 h [5] [%],half-life [6] [min],remaining at 0.5 h [7] [%],Drug metabolism [8] [nmol/min/mg],remaining at 0.5 h [9] [%],remaining at 0.5 h [10] [%],remaining at 0.5 h [11] [%],Drug metabolism [12] [nmol/min/mg],further results
C[C@H](O)[C@@H](CCc1cccc(Br)c1)n1cnc2c(N)ncnc21,0.6,–,–,–,–,–,–,–,–,–,–,–,–,–
C[C@H](O)[C@@H](CCc1cccc(C(=O)N2CCCC2)c1)n1cnc2c(N)ncnc21,2.2,–,–,–,–,–,–,–,–,–,–,–,–,–
C[C@H](O)[C@@H](CCc1cccc(-c2ccccn2)c1)n1cnc2c(N)ncnc21,2.3,> 30,91,> 30,0.15,64,> 30,100,0.12,100,82,58,0.06,–
C[C@H](O)[C@@H](CCc1cccc(C(=O)NC2CCCC2)c1)n1cnc2c(N)ncnc21,1.8,–,–,–,–,–,–,–,–,–,–,–,–,–
C[C@H](O)[C@@H](CCc1cccc(C(=O)O)c1)n1cnc2c(N)ncnc21,53,–,–,–,–,–,–,–,–,–,–,–,–,–
C[C@H](O)[C@@H](CCc1ccc(C(F)(F)F)cc1)n1ccc2c(N)ncnc21,–,–,–,–,–,–,–,–,–,–,–,–,–,Ki (Adenosine deaminase): Not Active
Cc1ccccc1SC[C@H]([C@H](C)O)n1cnc2c(N)ncnc21,66,–,–,–,–,–,–,–,–,–,–,–,–,–
C[C@H](O)[C@@H](CCC1CCCCC1)n1cnc2c(N)ncnc21,1.9,13,83,> 30,0.07,19,> 30,94,0.44,92,65,77,0.11,–
Cc1cccc(SC[C@H]([C@H](C)O)n2cnc3c(N)ncnc32)c1,49,–,–,–,–,–,–,–,–,–,–,–,–,–
C[C@H](O)[C@@H](CCc1cccc(F)c1)n1cnc2c(N)ncnc21,1.6,–,–,–,–,–,–,–,–,–,–,–,–,–
CCCCSC[C@H]([C@H](C)O)n1cnc2c(N)ncnc21,54,> 30,85,> 30,< 0.04,86,> 30,97,0.04,94,94,100,< 0.04,–
CC(C)(O)[C@@H](CCc1ccc(C(F)(F)F)cc1)n1cnc2c(N)ncnc21,69,–,–,–,–,–,–,–,–,–,–,–,–,–
C[C@H](O)[C@@H](CCc1cccc(-c2cnccn2)c1)n1cnc2c(N)ncnc21,1.9,> 30,94,> 30,0.16,90,> 30,85,< 0.04,94,71,57,0.09,–
C[C@H](O)[C@@H](CCc1cccc(-c2nccs2)c1)n1cnc2c(N)ncnc21,2.6,> 30,100,> 30,0.1,76,> 30,91,0.09,92,84,65,0.05,–
C[C@H](O)[C@@H](CCc1cccc(C(F)(F)F)c1)n1cnc2c(N)ncnc21,1.1,> 30,95,> 30,0.08,86,> 30,91,0.04,89,80,74,0.06,clearance [13]: 85 mL/min/kg; Vd [14]: 1.88 L/kg; AUC(0-t) [15]: 1.61 µM·h; half-life [16]: < 30 min
C[C@H](O)[C@@H](CCc1cccc(C(F)(F)F)c1)n1ccc2c(N)ncnc21,–,–,–,–,–,–,–,–,–,–,–,–,–,Ki (Adenosine deaminase): Not Active
C[C@H](O)[C@@H](CCc1ccc(C(F)(F)F)cc1)n1ncc2c(N)ncnc21,–,–,–,–,–,–,–,–,–,–,–,–,–,Ki (Adenosine deaminase): Not Active
C[C@H](O)[C@@H](CSc1ccccc1)n1cnc2c(N)ncnc21,135,–,–,–,–,–,–,–,–,–,–,–,–,–
CCc1ccc(CC[C@H]([C@H](C)O)n2cnc3c(N)ncnc32)s1,2.1,> 30,95,> 30,0.11,58,> 30,95,0.15,90,76,64,0.07,–
C[C@H](O)[C@@H](CCc1cccc(C(N)=O)c1)n1cnc2c(N)ncnc21,2.9,–,–,–,–,–,–,–,–,–,–,–,–,–
CC(=O)[C@@H](CCc1ccc(C(F)(F)F)cc1)n1cnc2c(N)ncnc21,–,–,–,–,–,–,–,–,–,–,–,–,–,Ki (Adenosine deaminase): Not Active
COC(=O)c1cccc(CC[C@H]([C@H](C)O)n2cnc3c(N)ncnc32)c1,2.2,> 30,65,> 30,0.04,96,> 30,99,< 0.04,100,68,88,0.1,–
C[C@H](O)[C@@H](CCc1ccc(C(F)(F)F)cc1)n1cnc2c(N)ncnc21,5.2,> 30,95,> 30,0.04,93,> 30,93,< 0.04,94,99,85,< 0.04,clearance [13]: 59 mL/min/kg; Vd [14]: 7.01 L/kg; AUC(0-t) [15]: 2.21 µM·h; half-life [16]: 133 min
C[C@H](O)[C@@H](CCc1ccccc1C(F)(F)F)n1cnc2c(N)ncnc21,6.2,–,–,–,–,–,–,–,–,–,–,–,–,–
C[C@H](O)[C@@H](CCc1ccc(C(F)(F)F)cc1)n1cnc(C(N)=O)c1,29,–,–,–,–,–,–,–,–,–,–,–,–,–
C[C@H](O)[C@@H](CCc1cccc(C(F)(F)F)c1)n1ncc2c(N)ncnc21,–,–,–,–,–,–,–,–,–,–,–,–,–,Ki (Adenosine deaminase): Not Active
C[C@H](O)[C@@H](CCc1cccc(C(=O)N(C)C)c1)n1cnc2c(N)ncnc21,1.8,–,–,–,–,–,–,–,–,–,–,–,–,–
CNC(=O)c1cccc(CC[C@H]([C@H](C)O)n2cnc3c(N)ncnc32)c1,2.7,> 30,92,> 30,< 0.04,91,> 30,100,< 0.04,96,90,100,< 0.04,–
C[C@H](O)[C@@H](CCc1cccc(CO)c1)n1cnc2c(N)ncnc21,4.6,–,–,–,–,–,–,–,–,–,–,–,–,–
C[C@H](O)[C@@H](CSc1cccc(C(F)(F)F)c1)n1cnc2c(N)ncnc21,25,> 100,89,25,0.22,83,> 100,100,0.05,100,83,43,0.05,–
